What all share (assay type): functional
Experiment [1] has as its system Staphylococcus aureus. Description: Antibacterial activity against Staphylococcus aureus ATCC 25923 after 16 to 18 hrs by serial plate dilution method.
For experiment [2], the system named is Klebsiella pneumoniae. The experiment can be described thus: Antibacterial activity against Klebsiella pneumoniae at MIC after 3 to 4 days. A digest of the protocol: (§1)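 Agar well diffusion on seeded agar plates, 20 mL agar per dish, dried 1 h at 37 °C. Wells punched and loaded with test compound in DMSO at its MIC. DMSO-only control. Plates run in triplicate and kept 3-4 days at 37 °C. Inhibition zone diameter measured.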

Experiment [3] has as its system Aspergillus flavus. Description: Antifungal activity against Aspergillus flavus NCIM N0.524 after 3 to 4 days by serial plate dilution method.
The subject of experiment [4] is Aspergillus flavus. The experiment can be described thus: Antifungal activity against Aspergillus flavus NCIM N0.524 at MIC after 3 to 4 days. A digest of the protocol:
(§2)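 Fungal suspension made by transferring a loopful of culture to 3 mL saline and seeding agar plates, 20 mL agar per dish, dried 1 h at 37 °C. Punched wells loaded with test compound in DMSO at its MIC. DMSO-only control. Triplicate plates held 3-4 days at 37 °C. Inhibition zone diameter measured.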

Experiment [5] concerns Staphylococcus aureus. The experiment can be described thus: Antibacterial activity against Staphylococcus aureus ATCC 25923 at […] after 3 to 4 days. In short, it runs like this: as §1
Experiment [6] concerns Mycobacterium tuberculosis. The experiment can be described thus: Antitubercular activity against Mycobacterium tuberculosis H37Rv assessed as growth inhibition after 7 days by resazurin assay. In short, it runs like this: (§3)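 M. tuberculosis H37Rv ATCC 27294 grown in Middlebrook 7H9 broth with 10% OADC and adjusted to McFarland 2. Culture was diluted 1:4 into fresh medium. Compounds came from 2 mg/mL DMF stocks, screened first at 1, 10 and 100, then at 0.3125–5. DMF-only controls were included. After 7 days at 37 °C, 0.01% resazurin was added; a blue-to-pink change marked growth, and the MIC was read.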
(In general: The colour change of resazurin is a common sign of viable cells or microbes.)

Experiment [7] deals with Aspergillus fumigatus. Description: Antifungal activity against Aspergillus fumigatus NCIM N0.902 after 3 to 4 days by serial plate dilution method.
Experiment [8] has as its system Mycolicibacterium smegmatis. Description: Antitubercular activity against Mycobacterium smegmatis ATCC 19420 after 7 days by resazurin assay. The following applies: ATCC 19420, 168 h. In short, it runs like this:
(§4)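 Middlebrook 7H9 broth with 10% OADC, culture adjusted to McFarland 2. 50 µL culture added to 150 µL fresh medium. Stocks at 2 mg/mL in DMF, tested first at 1, 10 and 100 µg/mL, then at 0.3125-5 µg/mL. DMF controls. After 7 days at 37 °C, 0.01% resazurin added. Blue-to-pink change read for MIC.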

For experiment [9], the system named is Pseudomonas aeruginosa. Description: Antibacterial activity against Pseudomonas aeruginosa ATCC 27853 at MIC after 3 to 4 days. A digest of the protocol: as §1
Experiment [10] concerns Candida albicans. Description: Antifungal activity against Candida albicans after 3 to 4 days by serial plate dilution method.
Experiment [11] concerns Escherichia coli. Description: Antibacterial activity against Escherichia coli ATCC 25922 after 16 to 18 hrs by […].
For experiment [12], the system named is Bacillus subtilis. Description: Antibacterial activity against Bacillus subtilis at MIC after 3 to 4 days. A digest of the protocol: as §1
Experiment [13] concerns Trichophyton mentagrophytes. The experiment can be described thus: Antifungal activity against Trichophyton mentagrophytes at MIC after 3 to 4 days. In short, it runs like this: as §2
The subject of experiment [14] is Talaromyces marneffei. Description: Antifungal activity against Penicillium marneffei after 3 to 4 days by serial plate dilution method.
In experiment [15] the test system is Aspergillus fumigatus. Description: Antifungal activity against Aspergillus fumigatus NCIM N0.902 at MIC after 3 to 4 days. A digest of the protocol: as §2
Experiment [16] deals with Mycobacterium tuberculosis. The experiment can be described thus: Antitubercular activity against Mycobacterium tuberculosis H37Rv after 7 days by resazurin assay. The settings on record: 168 h. In short, it runs like this: as §3
In experiment [17] the test system is Pseudomonas aeruginosa. The experiment can be described thus: Antibacterial activity against Pseudomonas aeruginosa ATCC 27853 after 16 to 18 hrs by […].
Experiment [18] deals with Escherichia coli. The experiment can be described thus: Antibacterial activity against Escherichia coli ATCC 25922 at MIC after 3 to 4 days. A digest of the protocol:
as §1

Experiment [19] deals with Talaromyces marneffei. The experiment can be described thus: Antifungal activity against Penicillium marneffei at MIC after 3 to 4 days. In short, it runs like this: as §2
Experiment [20] has as its system Bacillus subtilis. Description: Antibacterial activity against Bacillus subtilis after 16 to 18 hrs by […].
Experiment [21] relates to Candida albicans. The experiment can be described thus: Antifungal activity against Candida albicans at MIC after 3 to 4 days. A digest of the protocol: as §2
Experiment [22] concerns Trichophyton mentagrophytes. Description: Antifungal activity against Trichophyton mentagrophytes after 3 to 4 days by serial plate dilution method.
For experiment [23], the system named is Mycolicibacterium fortuitum. Description: Antitubercular activity against Mycobacterium fortuitum ATCC 19542 after 7 days by resazurin assay. The following applies: ATCC 19542, 168 h. In short, it runs like this: as §4
The test system of experiment [24] is Klebsiella pneumoniae. Description: Antibacterial activity against Klebsiella pneumoniae after 16 to 18 hrs by […].

In brackets after ≈: the same amount, converted by molar mass. A value given as a limit tells only on which side of the number the result lay.

The MIC is the least concentration at which growth counts as inhibited. A low value points to greater potency. For the compound `Nc1nc(COC(=O)c2ccc(Cl)cc2)cs1`, the minimal inhibitory concentration (MIC) against Staphylococcus aureus [1] was 6.25 µg/mL (≈ 23.3 µM); in the experiment with Aspergillus flavus [3], 25 µg/mL (≈ 93 µM); against Aspergillus fumigatus [7] it was 6.25 µg/mL (≈ 23.3 µM); in experiment [8] it was more than 100 µg/mL; against Candida albicans [10], 25 µg/mL (≈ 93 µM); against Escherichia coli [11] it was 6.25 µg/mL (≈ 23.3 µM). In addition, the MIC against Talaromyces marneffei [14] was 25 µg/mL (≈ 93 µM); in experiment [16], more than 100 µg/mL; against Pseudomonas aeruginosa [17], 6.25 µg/mL (≈ 23.3 µM); with Bacillus subtilis [20], 6.25 µg/mL (≈ 23.3 µM); in [22], 6.25 µg/mL (≈ 23.3 µM); in experiment [23] it was more than 100 µg/mL. In the experiment on Klebsiella pneumoniae [24], this compound gave an MIC of 6.25 µg/mL (≈ 23.3 µM). Also, the “diameter of the inhibition zone (DIZ)” value with Klebsiella pneumoniae [2] was 16 mm; with Aspergillus flavus [4], less than 10 mm; in the experiment on Staphylococcus aureus [5] it was 16 mm; in the experiment with Pseudomonas aeruginosa [9], 16 mm; in the experiment on Bacillus subtilis [12] it was 16 mm; in experiment [13], 16 mm. Besides, the “diameter of the inhibition zone (DIZ)” value in the experiment with Aspergillus fumigatus [15] is 16 mm; in the experiment on Escherichia coli [18] it was 16 mm; in the experiment on Talaromyces marneffei [19], less than 10 mm; with Candida albicans [21], less than 10 mm. Besides, the “growth inhibition (GI)” value in experiment [6] is given as 0%.

In the case of `Nc1nc(COC(=O)c2ccc(Br)cc2)cs1`, the MIC against Staphylococcus aureus [1] came out at 25 µg/mL (≈ 79.8 µM); in the experiment on Aspergillus flavus [3] it was 25 µg/mL (≈ 79.8 µM); against Aspergillus fumigatus [7], 25 µg/mL (≈ 79.8 µM); in experiment [8] it was 2.5 µg/mL (≈ 7.98 µM); with Candida albicans [10] it was 6.25 µg/mL (≈ 20 µM); in the experiment on Escherichia coli [11], 25 µg/mL (≈ 79.8 µM). In addition, the MIC with Talaromyces marneffei [14] was 25 µg/mL (≈ 79.8 µM); in experiment [16], 2.5 µg/mL (≈ 7.98 µM); against Pseudomonas aeruginosa [17], 25 µg/mL (≈ 79.8 µM); with Bacillus subtilis [20], 25 µg/mL (≈ 79.8 µM); in experiment [22], 12.5 µg/mL (≈ 39.9 µM); in experiment [23], more than 100 µg/mL. For the same compound, 6.25 µg/mL (≈ 20 µM) was the least that counted as inhibitory in the experiment on Klebsiella pneumoniae [24] (MIC). For the same compound, the “diameter of the inhibition zone (DIZ)” value with Klebsiella pneumoniae [2] is recorded as 16 mm; with Aspergillus flavus [4], less than 10 mm; in the experiment on Staphylococcus aureus [5], less than 10 mm; in the experiment with Pseudomonas aeruginosa [9], less than 10 mm; in the experiment with Bacillus subtilis [12] it was less than 10 mm; in experiment [13] it was 11 mm. The “diameter of the inhibition zone (DIZ)” value in the experiment on Aspergillus fumigatus [15] is recorded as less than 10 mm; with Escherichia coli [18] it was less than 10 mm; in the experiment with Talaromyces marneffei [19] it was less than 10 mm; in the experiment with Candida albicans [21] it was 16 mm. The “growth inhibition (GI)” value in [6] was less than 90%.

As for `Nc1nc(COC(=O)c2ccccc2[N+](=O)[O-])cs1`, the MIC came out at 12.5 µg/mL (≈ 44.8 µM) in the experiment on Staphylococcus aureus [1]; 25 µg/mL (≈ 89.5 µM) with Aspergillus flavus [3]; 25 µg/mL (≈ 89.5 µM) in the experiment with Aspergillus fumigatus [7]; 10 µg/mL (≈ 35.8 µM) in [8]; 25 µg/mL (≈ 89.5 µM) in the experiment on Candida albicans [10]; 12.5 µg/mL (≈ 44.8 µM) in the experiment on Escherichia coli [11]. The MIC in the experiment with Talaromyces marneffei [14] was 12.5 µg/mL (≈ 44.8 µM); in [16] it was 0.625 µg/mL (≈ 2.24 µM); in the experiment with Pseudomonas aeruginosa [17], 25 µg/mL (≈ 89.5 µM); against Bacillus subtilis [20], 12.5 µg/mL (≈ 44.8 µM); in [22], 25 µg/mL (≈ 89.5 µM); in [23], 10 µg/mL (≈ 35.8 µM). The MIC against Klebsiella pneumoniae [24] is 6.25 µg/mL (≈ 22.4 µM). Besides, the “diameter of the inhibition zone (DIZ)” value in the experiment with Klebsiella pneumoniae [2] was 16 mm; in the experiment on Aspergillus flavus [4] it was less than 10 mm; with Staphylococcus aureus [5], 11 mm; in the experiment on Pseudomonas aeruginosa [9], less than 10 mm; in the experiment with Bacillus subtilis [12], 11 mm; in [13], less than 10 mm. Besides, the “diameter of the inhibition zone (DIZ)” value with Aspergillus fumigatus [15] was less than 10 mm; with Escherichia coli [18] it was 11 mm; in the experiment with Talaromyces marneffei [19] it was 11 mm; with Candida albicans [21], less than 10 mm. The “growth inhibition (GI)” value in [6] was found to be 95%.

For the origin of these results see ChEMBL document CHEMBL1944562, “Design, synthesis of some new (2-aminothiazol-4-yl)methylester derivatives as possible antimicrobial and antitubercular agents” (2012).
